# Measured values as given in ChEMBL document CHEMBL2401663, “(Biphenyl-4-yl)methylammonium chlorides: potent anticonvulsants that modulate Na+ currents” (J Med Chem, 2013).
# Calls of active or inactive are those of the source. The calls are words filed in the database; no cut-off is given here.
# Tests used:
# CAD [1] = assay: Inhibition of Na+ channel in mouse CAD cells assessed as frequency-dependent inactivation at 10 uM by whole cell voltage clamp technique relative to control; format: cell-based
# Method in brief: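 Frequency (use)-dependent inhibition of Na+ currents in CAD cells by whole-cell voltage clamp at room temperature. Current trend and amplitude at 10 μM compared with control.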
# [2] = Inhibition of Na+ channel in mouse CAD cells assessed as slow inactivation by whole cell voltage clamp technique; format: cell-based
# Method in brief: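 CAD cells (Ham's F12/EMEM, 8% FBS, 37 °C, 5% CO2) by whole-cell voltage clamp at room temperature. Na+ channel slow inactivation measured at −50 mV; IC50 is the concentration at which half of the channels reach a slow-inactivated state.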
# CAD [3] = assay: Inhibition of Na+ channel in mouse CAD cells assessed as fast inactivation by whole cell voltage clamp technique; format: cell-based
# Method in brief: (§1)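 Steady-state fast inactivation in CAD cells by whole-cell voltage clamp at room temperature. Cells held at −80 mV, given 500-ms prepulses from −120 to −10 mV in 10-mV steps, then a 20-ms step to 0 mV. Curves fitted with a single Boltzmann; V1/2 shift compared with 0.1% DMSO by ANOVA and Dunnett's test. Mean ± SEM.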
# [4] = Toxicity in ip dosed albino CF1 mouse after 0.25 to 4 hrs by rotorod test; format: organism-based; conditions: in vivo
# Rattus norvegicus [5] = assay: Anticonvulsant activity against ip dosed albino Sprague-Dawley rat after 0.25 to 4 hrs by maximal electroshock seizure test; format: functional
# Method in brief: (§2)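 Male albino Sprague-Dawley rats dosed ip or orally under the NIH Anticonvulsant Screening Program, tested by maximal electroshock seizure.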
# [6] = Toxicity in po dosed albino Sprague-Dawley rat assessed as behavioral toxicity after 0.25 to 4 hrs; format: organism-based; conditions: in vivo
# Method in brief: (§3)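 Male albino Sprague-Dawley rats dosed ip or orally, scored for behavioral toxicity (neurological impairment). TD50 is in mg/kg, taken at the time of peak effect.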
# [7] = Toxicity in ip dosed albino Sprague-Dawley rat assessed as behavioral toxicity after 0.25 to 4 hrs; format: organism-based; conditions: in vivo; method in brief: as §3
# Mus musculus [8] = assay: Anticonvulsant activity against ip dosed albino CF1 mouse after 1 to 4 hrs by 6 Hz psychomotor seizure test; format: functional
# Mus musculus [9] = assay: Anticonvulsant activity against ip dosed albino CF1 mouse after 0.25 to 4 hrs by subcutaneous pentylenetetrazol test; format: functional
# Rattus norvegicus [10] = assay: Anticonvulsant activity against po dosed albino Sprague-Dawley rat after 0.25 to 4 hrs by maximal electroshock seizure test; format: functional; method in brief: as §2
# Mus musculus [11] = assay: Anticonvulsant activity against ip dosed albino CF1 mouse after 4 hrs by maximal electroshock seizure test; format: functional
# Mus musculus [12] = assay: Anticonvulsant activity against ip dosed albino CF1 mouse after 1 hr by 6 Hz psychomotor seizure test; format: functional
# Mus musculus [13] = assay: Anticonvulsant activity against ip dosed albino CF1 mouse after 0.5 to 4 hrs by subcutaneous pentylenetetrazol test; format: functional
# Mus musculus [14] = assay: Anticonvulsant activity against ip dosed albino CF1 mouse after […] by maximal electroshock seizure test; format: functional
# Rattus norvegicus [15] = assay: Anticonvulsant activity against ip dosed albino Sprague-Dawley rat after 2 hrs by maximal electroshock seizure test; format: functional; method in brief: as §2
# Rattus norvegicus [16] = assay: Toxicity in ip dosed albino Sprague-Dawley rat assessed as behavioral toxicity after 2 hrs; format: organism-based; conditions: in vivo; method in brief: as §3
# Rattus norvegicus [17] = species on record: Rattus norvegicus; assay: Inhibition of Na+ channel in rat embryonic cortical neurons assessed as slow inactivation at 20 uM by whole cell voltage clamp technique
# Method in brief: (§4)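 Embryonic day 19 rat cortical neurons by whole-cell voltage clamp at room temperature, with protocols mostly as for CAD cells. 20 μM compared with 0.1% DMSO. Activation from 15-ms pulses, −70 to +80 mV; conductance G = I/(Vm − Vrev); Boltzmann fits giving V1/2 and k. Mean ± SEM; ANOVA with post-hoc test.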
# Mus musculus [18] = assay: Toxicity in ip dosed albino CF1 mouse after 6 hrs by rotorod test; format: organism-based; conditions: in vivo
# Rattus norvegicus [19] = species on record: Rattus norvegicus; assay: Inhibition of Na+ channel in rat embryonic cortical neurons assessed as steady state activation at 20 uM by whole cell voltage clamp technique relative to control; method in brief: as §4
# Mus musculus [20] = assay: Anticonvulsant activity against ip dosed albino CF1 mouse after 0.5 hrs by maximal electroshock seizure test; format: functional
# Rattus norvegicus [21] = species on record: Rattus norvegicus; assay: Inhibition of Na+ channel in rat embryonic cortical neurons assessed as frequency-dependent inactivation at 20 uM by whole cell voltage clamp technique relative to control
# Rattus norvegicus [22] = assay: Anticonvulsant activity against po dosed albino Sprague-Dawley rat after 2 hrs by maximal electroshock seizure test; format: functional; method in brief: as §2
# Mus musculus [23] = assay: Anticonvulsant activity against ip dosed albino CF1 mouse after 4 hrs by subcutaneous pentylenetetrazol test; format: functional; conditions: albino CF1, 4 h
# CAD [24] = assay: Inhibition of Na+ channel in mouse CAD cells assessed as hyperpolarizing shift at 1 uM by whole cell voltage clamp technique (reference value: -71.6 +/- 0.6 mV); format: cell-based; method in brief: as §1
# CAD [25] = assay: Inhibition of Na+ channel in mouse CAD cells assessed as hyperpolarizing shift at 30 uM by whole cell voltage clamp technique (reference value: -71.6 +/- 0.6 mV); format: cell-based; method in brief: as §1
# Rattus norvegicus [26] = species on record: Rattus norvegicus; assay: Protective index, ratio of TD50 for albino Sprague-Dawley rat to ED50 for albino Sprague-Dawley rat; format: functional
# Method in brief: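 Protective index is TD50/ED50, both from orally dosed male Sprague-Dawley rats. TD50 is for behavioral toxicity and ED50 is for maximal electroshock seizure.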
# Rattus norvegicus [27] = species on record: Rattus norvegicus; assay: Inhibition of Na+ channel in rat embryonic cortical neurons assessed as fast inactivation at 20 uM by whole cell voltage clamp technique (reference value: -53.9 +/- 1.2 mV); method in brief: as §4
# Mus musculus [28] = assay: Anticonvulsant activity against ip dosed albino CF1 mouse after […] by subcutaneous pentylenetetrazol test; format: functional
# Rattus norvegicus [29] = assay: Anticonvulsant activity against ip dosed albino Sprague-Dawley rat after 0.25 to 2 hrs by maximal electroshock seizure test; format: functional; method in brief: as §2
# Mus musculus [30] = assay: Anticonvulsant activity against ip dosed albino CF1 mouse after 0.25 to 1 hr by 6 Hz psychomotor seizure test; format: functional
# Mus musculus [31] = assay: Toxicity in ip dosed albino CF1 mouse after […] by rotorod test; format: organism-based; conditions: in vivo
# [32] = Toxicity in po dosed albino Sprague-Dawley rat assessed as behavioral toxicity; format: organism-based; conditions: in vivo
# Method in brief: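 Neurological impairment was scored as behavioral toxicity in male albino Sprague-Dawley rats dosed orally, NIH Anticonvulsant Screening Program. The median impairing dose (TD50, mg/kg) was taken at the time of peak effect.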
# Rattus norvegicus [33] = assay: Anticonvulsant activity against ip dosed albino Sprague-Dawley rat after […] by maximal electroshock seizure test; format: functional
# Mus musculus [34] = assay: Anticonvulsant activity against ip dosed albino CF1 mouse after 0.25 to 4 hrs by maximal electroshock seizure test; format: functional
# Mus musculus [35] = assay: Anticonvulsant activity against ip dosed albino CF1 mouse after 2 hrs by subcutaneous pentylenetetrazol test; format: functional; conditions: albino CF1, 2 h
structure (smiles),measurement,setting,value
NCc1ccc(OCc2cccc(F)c2)cc1,inhibition,CAD [1],Active
same,IC50,[2],2.1 µM
same,inhibition,CAD [3],Active
Cl.NCc1ccc(-c2ccc(F)cc2)cc1,TD50,[4],> 50 mg/kg
same,ED50,Rattus norvegicus [5],> 30 mg/kg
same,TD50,[6],> 30 mg/kg
same,TD50,[7],> 30 mg/kg
same,ED50,Mus musculus [8],< 100 mg/kg
same,ED50,Mus musculus [9],> 50 mg/kg
same,ED50,Rattus norvegicus [10],> 30 mg/kg
same,ED50,Mus musculus [11],50 mg/kg
COc1cccc(-c2ccc(CN)cc2)c1.Cl,TD50,[4],> 100 mg/kg
same,ED50,Rattus norvegicus [5],> 30 mg/kg
same,TD50,[6],> 30 mg/kg
same,ED50,Mus musculus [12],100 mg/kg
same,TD50,[7],> 30 mg/kg
same,ED50,Mus musculus [13],> 100 mg/kg
same,ED50,Mus musculus [14],< 100 mg/kg
same,ED50,Rattus norvegicus [10],> 30 mg/kg
Cl.NCc1ccc(-c2cccc(OC(F)(F)F)c2)cc1,ED50,Rattus norvegicus [15],16 mg/kg
same,TD50,Rattus norvegicus [16],72 mg/kg
same,inhibition,Rattus norvegicus [17],Active
same,TD50,[6],> 500 mg/kg
same,ED50,Mus musculus [12],43 mg/kg
same,TD50,Mus musculus [18],81 mg/kg
same,inhibition,Rattus norvegicus [19],inactive
same,ED50,Mus musculus [20],25 mg/kg
same,inhibition,Rattus norvegicus [21],inactive
same,ED50,Rattus norvegicus [22],8.7 mg/kg
same,ED50,Mus musculus [23],81 mg/kg
same,V1/2,CAD [24],11.2 mV
same,inhibition,CAD [1],inactive
same,IC50,[2],2.7 µM
same,V1/2,CAD [25],26.5 mV
same,Ratio TD50/ED50,Rattus norvegicus [26],>57
same,V1/2,Rattus norvegicus [27],-69.6 mV
same,inhibition,CAD [3],inactive
Cl.NCc1ccc(-c2ccccc2OC(F)(F)F)cc1,TD50,[6],> 30 mg/kg
same,ED50,Mus musculus [28],> 120 mg/kg
same,TD50,[7],> 30 mg/kg
same,ED50,Rattus norvegicus [29],< 30 mg/kg
same,ED50,Mus musculus [14],40 mg/kg
same,ED50,Mus musculus [30],< 50 mg/kg
same,ED50,Rattus norvegicus [10],> 30 mg/kg
same,TD50,Mus musculus [31],72 mg/kg
CCCC(CCC)C(=O)O [VALPROIC ACID],ED50,Mus musculus [14],270 mg/kg
COC[C@@H](NC(C)=O)C(=O)NCc1ccccc1 [LACOSAMIDE],TD50,[32],> 500 mg/kg
same,IC50,[2],85 µM
Cl.NCc1ccc(-c2cccc(F)c2)cc1,TD50,[4],> 100 mg/kg
same,ED50,Rattus norvegicus [33],65 mg/kg
same,TD50,[6],> 30 mg/kg
same,ED50,Mus musculus [12],50 mg/kg
same,ED50,Mus musculus [34],> 50 mg/kg
same,TD50,[7],> 65 mg/kg
same,ED50,Rattus norvegicus [10],> 30 mg/kg
same,ED50,Mus musculus [35],50 mg/kg
